These results are taken from ChEMBL document CHEMBL3822375, “Preclinical Characterization of 3β-(N-Acetyl l-cysteine methyl ester)-2aβ,3-dihydrogaliellalactone (GPA512), a Prodrug of a Direct STAT3 Inhibitor for the Treatment of Prostate Cancer” (J Med Chem, 2016).

Series [1] is described as follows: Chemical stability of the compound in phosphate buffer saline assessed as half life at 10 uM at pH 7.4 by LC-MS/MS analysis. Format: physicochemical. To be noted: phosphate buffered saline. The method in brief:
(§1)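 Compound diluted from DMSO (or methanol) stock to 10 µM, 2% solvent final, n=2. Matrix was 0.1 M PBS pH 7.4, or […] HCl with 2 mg/mL NaCl adjusted to pH 1.2. Mixed on a shaker; sampled at nominal 5, 15, 30 and 60 min plus T=0. LC-MS/MS with internal standard; % remaining relative to T=0. Formation of parent also monitored.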

A short description of series [2]: Antiproliferative activity against human DU145 cells after 72 hrs by WST-1 proliferation assay. The series is classed as functional, cell-based. To be noted: DU-145, 72 h. The method in brief: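 Cells in RPMI-1640 (DU145, LNCaP, LNCaP-IL6+) or HAM's F-12 (PC3) with 10% FBS. DU145 and LNCaP-IL6+ seeded at 2 000 cells/well, LNCaP and PC3 at 5 000 cells/well, adhered 24 h, then exposed to compound for 72 h. WST-1 absorbance read at 450 nm with 630 nm reference. Background subtracted; expressed as percent of untreated cells.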
A general note: Tetrazolium dyes change colour on reduction, which living cells bring about.

The subject of series [3] is Mus musculus. Put plainly: Tmax in mouse plasma assessed as galiellalactone level at 10 mg/kg, po by LC-MS/MS analysis. Format: ADME, organism-based. To be noted: in vivo.
Series [4] relates to Mus musculus. The experiment in a line: AUC (0 to t) in mouse plasma assessed as galiellalactone level at 10 mg/kg, po by LC-MS/MS analysis. Particulars: in vivo. The series is classed as ADME, organism-based. The method in brief:
(§2)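 Single dose to mice; oral, iv or ip as listed, in 5% DMSO/50 mM citrate buffer pH 4.0 (dosing solutions 0.5, 2 or 5 mg/mL). Oral dosing at 20 mL/kg. Terminal blood under barbiturate anaesthesia at eight time-points to 8 h, n=3 mice per time-point, EDTA plasma. Acetonitrile precipitation with internal standard, LC-MS/MS against plasma calibration lines. Non-compartmental analysis on mean data, trapezoidal AUC.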

For series [5], the system named is Mus musculus. The experiment in a line: AUC (0 to infinity) in mouse plasma assessed as galiellalactone level at 10 mg/kg, po by LC-MS/MS analysis. To be noted: in vivo. Format: ADME, organism-based. Also noted: dose 10 mg/kg, route oral, time infinity. The method in brief:
as §2

Series [6] has as its system Mus musculus. Put plainly: Cmax in mouse plasma assessed as galiellalactone level at 10 mg/kg, po by LC-MS/MS analysis. The series is classed as ADME, organism-based. Also noted: dose 10 mg/kg, route oral. To be noted: in vivo. The method in brief:
as §2

Series [7] deals with Mus musculus. The experiment in a line: Apparent half life in mouse plasma assessed as galiellalactone level at 10 mg/kg, po by LC-MS/MS analysis. The series is classed as ADME, organism-based. Particulars: in vivo. The method in brief: as §2
Series [8] in a line: Half life of compound in acidic buffer at pH 1.2 at 10 uM by LC-MS analysis. The series is classed as physicochemical. The method in brief: as §1
The next series deals with Hepatocyte. Put plainly: Drug level in mouse hepatocytes treated with 3-beta-(N-Acetyl-L-cysteine methyl ester)-2a-beta,3-dihydrogaliellalactone measured after 2 hrs by UPLC-MS analysis. Format: ADME, cell-based. The method in brief:
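Cryopreserved mouse hepatocytes in Celsis InVitro HI medium, pH 7.4, 37 °C, with 10 µM initial compound from DMSO stock. Sampled at 0 and 120 min, quenched with an equal volume of acetonitrile, analysed by UPLC/Q-TOF-MS. Viability checked by Trypan blue.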

Regarding `C[C@H]1C[C@H]2CC[C@H]3OC(=O)C([C@@H]1SC[C@H](NC(=O)CC[C@H](N)C(=O)O)C(=O)NCC(=O)O)[C@@]23O` (stereo not given in full), the half-life at 10 µM in [1] was over 2.5 h. In series [2], this compound came in with an IC50 of 6.14 µM.
For the compound `COC(=O)[C@H](CS[C@H]1C2C(=O)O[C@@H]3CC[C@H](C[C@@H]1C)[C@]23O)NC(=O)[C@@H](N)C(C)C` (stereo not given in full), the Tmax in the series on Mus musculus [3] worked out at 0.5 h. Also, in [1], the half-life at 10 µM amounted to 1.1 h. Moreover, the AUCt with Mus musculus [4] worked out at 97 µg/mL/min. Also, the AUC in the series on Mus musculus [5] stood at 101 µg/mL/min. In addition, the Cmax in the series with Mus musculus [6] stood at 0.949 µg/mL. Further, the “t1/2(app)” value in the series on Mus musculus [7] is 2.15 h.
Consider `CC(=O)N[C@@H](CS[C@H]1C2C(=O)O[C@@H]3CC[C@H](C[C@@H]1C)[C@]23O)C(N)=O` (stereo not given in full), for which the half-life at 10 µM in series [1] was over 2.5 h. In [2], the 50% inhibitory concentration (IC50) came out at 9.2 µM.
Consider `COC(=O)[C@H](CS[C@H]1C2C(=O)O[C@@H]3CC[C@H](C[C@@H]1C)[C@]23O)NC(=O)c1ccccc1F` (stereo not given in full), for which the time to peak (Tmax) in the series with Mus musculus [3] was found to be 0.25 h. For the same compound, the AUCt with Mus musculus [4] worked out at 7.8 µg/mL/min. In addition, the AUC with Mus musculus [5] turned out to be 11 µg/mL/min. Also, the Cmax in the series with Mus musculus [6] was determined as 0.057 µg/mL. In addition, in the series on Mus musculus [7], the “t1/2(app)” value was found to be 3.15 h.
On to `COC(=O)[C@@H](N)CS[C@H]1C2C(=O)O[C@@H]3CC[C@H](C[C@@H]1C)[C@]23O` (stereo not given in full), for which the Tmax in the series on Mus musculus [3] was found to be 0.5 h. Moreover, the half-life at 10 µM is 0.367 h in series [1] and over 2.5 h in [8]. In addition, the AUCt with Mus musculus [4] worked out at 85 µg/mL/min. Further, the AUC with Mus musculus [5] came out at 102 µg/mL/min. In addition, the Cmax in the series with Mus musculus [6] was determined as 0.788 µg/mL. Further, in series [2], the IC50 is 4.51 µM. The “t1/2(app)” value in the series with Mus musculus [7] stood at 4.63 h.
With `COC(=O)[C@H](CS[C@H]1C2C(=O)O[C@@H]3CC[C@H](C[C@@H]1C)[C@]23O)NC(=O)C(C)C` (stereo not given in full), the Tmax in the series with Mus musculus [3] worked out at 0.5 h. For the same compound, the half-life at 10 µM in [1] is over 2.5 h. Besides, the AUCt in the series with Mus musculus [4] amounted to 15 µg/mL/min. For the same compound, the AUC in the series on Mus musculus [5] amounted to 21 µg/mL/min. Further, the Cmax in the series on Mus musculus [6] turned out to be 0.303 µg/mL. For the same compound, the “t1/2(app)” value in the series with Mus musculus [7] was 4.23 h.
Regarding `CC(=O)N[C@@H](CS[C@H]1C2C(=O)O[C@@H]3CC[C@H](C[C@@H]1C)[C@]23O)C(=O)O` (stereo not given in full), the values for the half-life at 10 µM in series [1] and in series [8] were 0.9 h and 1.9 h, respectively. Further, in the series on Hepatocyte, the Drug metabolism entry is on record as “metabolite_detected”.
With `C[C@H]1C[C@H]2CC[C@H]3OC(=O)C([C@@H]1Sc1ccccc1)[C@@]23O` (stereo not given in full), the Tmax with Mus musculus [3] came to 0.25 h. The AUCt in the series with Mus musculus [4] was determined as 36 µg/mL/min. In addition, the AUC in the series with Mus musculus [5] amounted to 41 µg/mL/min. Besides, in the series with Mus musculus [6], the Cmax is 0.478 µg/mL. Besides, the “t1/2(app)” value with Mus musculus [7] is 3.17 h.
With `C[C@H]1C[C@H]2CC[C@H]3OC(=O)C([C@@H]1SC[C@H](N)C(=O)O)[C@@]23O` (stereo not given in full), the half-life at 10 µM was 0.233 h in series [1] and over 2.5 h in series [8]. In series [2], the midpoint of inhibition, the IC50, lay at 2.66 µM.
For the compound `COC(=O)[C@H](CS[C@H]1C2C(=O)O[C@@H]3CC[C@H](C[C@@H]1C)[C@]23O)NC(=O)OC(C)(C)C` (stereo not given in full), the Tmax with Mus musculus [3] was 0.25 h. Also, the half-life at 10 µM in [1] is over 2.5 h. Besides, the AUCt in the series on Mus musculus [4] was 11 µg/mL/min. For the same compound, the AUC with Mus musculus [5] amounted to 17 µg/mL/min. Further, in the series on Mus musculus [6], the maximum concentration (Cmax) is 0.052 µg/mL. In the series on Mus musculus [7], the “t1/2(app)” value stood at 5.8 h.
`CCOC(=O)[C@H](CS[C@H]1C2C(=O)O[C@@H]3CC[C@H](C[C@@H]1C)[C@]23O)NC(C)=O` (stereo not given in full): the Tmax in the series with Mus musculus [3] came to 0.5 h. The AUCt in the series with Mus musculus [4] came out at 20 µg/mL/min. Further, the AUC with Mus musculus [5] was 22 µg/mL/min. Also, the highest concentration (Cmax) in the series on Mus musculus [6] is 0.263 µg/mL. Further, in the series on Mus musculus [7], the “t1/2(app)” value is 1.08 h.
As to `COC(=O)[C@H](CCS[C@H]1C2C(=O)O[C@@H]3CC[C@H](C[C@@H]1C)[C@]23O)NC(C)=O` (stereo not given in full), the Tmax with Mus musculus [3] was 0.25 h. For the same compound, in the series on Mus musculus [4], the AUCt is 150 µg/mL/min. Further, the AUC in the series with Mus musculus [5] stood at 155 µg/mL/min. Besides, in the series on Mus musculus [6], the Cmax came to 1.102 µg/mL. Besides, in the series on Mus musculus [7], the “t1/2(app)” value was determined as 1.8 h.
Take `C[C@H]1C[C@H]2CC[C@H]3OC(=O)C([C@@H]1SCCS(=O)(=O)O)[C@@]23O` (stereo not given in full): the half-life at 10 µM in [1] was over 2.5 h. In series [2], this compound showed an IC50 of 11.4 µM.
For `C[C@H]1C[C@H]2CC[C@H]3OC(=O)C([C@@H]1SCc1ccccc1)[C@@]23O` (stereo not given in full), the half-life at 10 µM in series [1] is over 2.5 h. The same compound showed an IC50 in [2] of 9.68 µM.

The term half-life denotes the time needed for the level to fall by half in the phase considered. For orientation: IC50 means the concentration that gives 50% inhibition. As a reminder, the Tmax is the time from dosing to the highest level. Usually Cmax stands for the highest concentration seen after dosing.
